Measurements gathered from unrelated publications.
rep main protease: Replicase polyprotein 1ab, main protease (rep, Severe acute respiratory syndrome coronavirus 2, UniProt P0DTD1)
rep methyltransferase: Replicase polyprotein 1ab, methyltransferase (rep, Severe acute respiratory syndrome coronavirus 2, UniProt P0DTD1)

| SMILES | target | read-out | mode | method | setting | endpoint | value |
| --- | --- | --- | --- | --- | --- | --- | --- |
| O=C(O)c1cc(O)c(O)c(O)c1 | rep main protease | enzyme activity | inhibitor |  | with preincubation | IC50 | < 10 µM |
| CCC(Sc1nnc2c(n1)[nH]c1ccccc12)C(=O)N1c2ccccc2Sc2ccccc21 (stereo not shown) | rep methyltransferase | enzyme activity | inhibitor |  |  | IC50 | > 100 µM |
| O=C(O[C@@H]1Cc2c(O)cc(O)cc2O[C@@H]1c1ccc(O)c(O)c1)c1cc(O)c(O)c(O)c1 | rep main protease | enzyme activity | inhibitor |  | with preincubation | IC50 | < 10 µM |
| COc1ccc(OC)c(C(O)C(C)N)c1 (stereo not shown) | Alpha-1A adrenergic receptor (ADRA1A, Homo sapiens, UniProt P35348) | protein level | degrader | western blot |  | DC50 | 17.4 µM |
| C[C@@H]1CCO[C@H]2Cn3cc(C(=O)NCc4ccc(F)cc4F)c(=O)c(O)c3C(=O)N12 | rep main protease | enzyme activity | inhibitor |  |  | IC50 | 49.4 µM |
| CCC1CC(c2ccc(C(=O)O)cc2)=NN1c1ccc(C#N)c(Cl)c1 (stereo not shown) | rep methyltransferase | enzyme activity | inhibitor |  |  | IC50 | 0.42 µM |
| CC1(C)O[C@@H]2C[C@H]3[C@@H]4C[C@H](F)C5=CC(=O)C=C[C@]5(C)[C@@]4(F)[C@@H](O)C[C@]3(C)[C@]2(C(=O)CO)O1 | rep main protease | enzyme activity | inhibitor |  |  | IC50 | 69.1 µM |
| N#Cc1ccc(N2CCC(c3ccc(C(=O)O)cc3)=N2)cc1Cl | rep methyltransferase | enzyme activity | inhibitor |  |  | IC50 | 53.1 µM |
| Cc1c(O)cccc1C(=O)N[C@@H](CSc1ccccc1)[C@H](O)CN1C[C@H]2CCCC[C@H]2C[C@H]1C(=O)NC(C)(C)C | rep main protease | enzyme activity | inhibitor |  |  | IC50 | 28.8 µM |
| O=C(N1CCC2(CC1)C[C@H](CN1CCCCS1(=O)=O)CCO2)C1(c2ccccc2)CCCC1 | Replicase polyprotein 1ab, helicase (rep, Severe acute respiratory syndrome coronavirus 2, UniProt P0DTD1) | ATPase activity | inhibitor |  |  | IC50 | > 100 µM |
